The values below come from ChEMBL document CHEMBL3098030, “Explorations of substituted urea functionality for the discovery of new activators of the heme-regulated inhibitor kinase” (J Med Chem, 2013).

A word on the IC50: it is the concentration that inhibits the measured activity by half.

Active and inactive are the calls of the source. No cut-off for these calls is given here. Some results are limits rather than exact numbers.

Data set [1] concerns the target Eukaryotic translation initiation factor 2-alpha kinase 1 (Homo sapiens) (UniProt Q9BQI3). Description: Activation of HRI in human CRL-2813-pBISA-DL(ATF-4) reporter cells assessed as concentration required to obtain F-luciferase expression/R-luciferase expression ratio 3. The gist of the method:
(§1)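 Stably transfected CRL-2813-pBISA-DL(ATF-4) reporter cells treated with compounds in dose-response; firefly and renilla luciferases read by dual glow luciferase kit. Activity = firefly/renilla (F/R) ratio normalized to DMSO-treated wells (set at 1). Triplicate points fitted to logistic sigmoidal model by nonlinear least squares; C3X = concentration giving F/R = 3, Emax = maximal F/R.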

The nature of data set [2]: Selectivity ratio of IC50 for mouse NIH/3T3 cells to IC50 for human CRL2813 cells. The conditions noted are these: NIH/3T3 cells and CRL2813 cells, read-out: Ratio IC50. Type of data set: ADME, cell-based.
The next data set has as its system NIH3T3. Description: Cytotoxicity against mouse NIH/3T3 cells after 5 days by SRB assay. Type of data set: cell-based. The conditions noted are these: NIH3T3, 120 h. Put shortly:
(§2)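 CRL-2813 melanoma or NIH/3T3 fibroblasts seeded in 96-well plates, exposed 5 days to 0.5–20 μM compound; fixed in cold 10% TCA, bound sulforhodamine B measured. % growth = 100×(T−T0)/(C−T0). IC50 derived; triplicate, three independent experiments.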
In general terms: Sulforhodamine B stains cellular protein and so reports cell mass.

Data set [3] relates to MCF7. Description: Antiproliferative activity against human MCF7 cells after 5 days by SRB assay in presence of HRI-targeting siRNA. As to conditions: MCF7, 120 h. Type of data set: functional, cell-based.
For data set [4], the system named is MCF7. Description: Antiproliferative activity against human MCF7 cells after 5 days by SRB assay in presence of non-targeting siRNA. Type of data set: functional, cell-based. As to conditions: MCF7, 120 h.
Data set [5] is described as follows: Antiproliferative activity against human CRL2813 cells after 5 days by SRB assay in presence of HRI-targeting siRNA. Type of data set: functional, cell-based. As to conditions: CRL2813, 120 h.
Data set [6] can be described thus: Antiproliferative activity against human CRL2813 cells after 5 days by SRB assay in presence of non-targeting siRNA. The class given is functional, cell-based. As to conditions: CRL2813, 120 h.
For data set [7], the target named is Eukaryotic translation initiation factor 2-alpha kinase 1 (Homo sapiens) (UniProt Q9BQI3). Description: Activation of HRI in human CRL-2813-pBISA-DL(ATF-4) reporter cells assessed as eIF2alpha phosphorylation after 10 hrs by dual-luciferase reporter gene assay in presence of siRNA relative to control. Put shortly:
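CRL-2813-pBISA-DL(ATF-4) reporter cells transiently transfected (Lipofectamine 2000) with HRI-targeting or non-targeting siRNA for 48 h, then treated with compounds or DMSO for 10 h. Firefly/renilla ratio by dual luciferase assay, normalized to vehicle. Triplicate, three independent experiments; mean±S.E.M.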
(In general: In a reporter assay the amount or activity of a reporter protein is the signal.)

The target is the same in data set [8]. As to the kind of experiment: Activation of HRI in human CRL2813 cells assessed as reduction in cyclin D1 mRNA expression at 7.5 to 15 uM after 6 hrs by RT-PCR analysis. Type of data set: cell-based. The gist of the method:
(§3)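 CRL-2813 cells incubated with 7.5 or 15 μM compound for 6 h; CHOP and cyclin D1 mRNA measured by real-time PCR. Each run in triplicate, mean of three independent experiments ±S.E.M.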

Data set [9] has the same target. As to the kind of experiment: Activation of HRI in human CRL2813 cells assessed as increase in CHOP mRNA expression at 7.5 to 15 uM after 6 hrs by RT-PCR analysis. The class given is cell-based. Put shortly: as §3
Data set [10] shares this target. As to the kind of experiment: Activation of HRI in human CRL2813 cells assessed as reduction in cyclin D1 protein expression at 10 uM after 6 hrs by Western blotting analysis. Type of data set: cell-based. The gist of the method: (§4)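 CRL-2813 melanoma cells grown in serum-containing medium without antibiotics to 70% confluence, treated 6 h (10 μM for CHOP/cyclin D1), lysed in M-PER on ice 30 min, protein by BCA. Equal protein on SDS-PAGE, probed with anti-pS51-eIF2α rabbit mAb, anti-total eIF2α mouse mAb, anti-CHOP, anti-cyclin D1, anti-actin. Three independent experiments.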
On the technique in general: A western blot detects proteins with antibodies after separation by electrophoresis.

Data set [11] shares this target. As to the kind of experiment: Activation of HRI in human CRL2813 cells assessed as increase in CHOP protein expression at 10 uM after 6 hrs by Western blotting analysis. Type of data set: cell-based. The gist of the method:
as §4

For data set [12] the target is unchanged. As to the kind of experiment: Activation of HRI in human CRL2813 cells assessed as eIF2alpha phosphorylation after 6 hrs by Western blotting analysis. Type of data set: cell-based. Put shortly:
as §4

The nature of data set [13]: Cytotoxicity against human CRL2813 cells after 5 days by SRB assay. Type of data set: functional, cell-based. As to conditions: CRL2813, 120 h. Put shortly:
as §2

The target in data set [14] is Eukaryotic translation initiation factor 2-alpha kinase 1 (Homo sapiens) (UniProt Q9BQI3). Description: Activation of HRI in human CRL-2813-pBISA-DL(ATF-4) reporter cells assessed as reduction of ternary complex at 30 uM by dual-luciferase reporter gene assay relative to control. Put shortly:
as §1

The nature of data set [15]: Ratio of IC50 for human CRL2813 cells after 3 days by SRB assay in presence of HRI-targeting siRNA to IC50 for human CRL2813 cells after 3 days by SRB assay in presence of non-targeting siRNA.
Data set [16] can be described thus: Ratio of IC50 for human CRL2813 cells after 3 days by SRB assay in presence of HRI-targeting siRNA to IC50 for human CRL2813 cells after 3 days by SRB assay in presence of non-targeting siRNA. Type of data set: functional. The gist of the method: (§5)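 CRL-2813 cells transiently transfected (Lipofectamine 2000) with HRI-targeting or non-targeting siRNA, then treated with compound dose range; proliferation by SRB after 3 days. IC50 calculated per siRNA condition; ratio is HRI-siRNA over non-targeting IC50. Triplicate, three independent experiments; mean±S.E.M.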

Data set [17] can be described thus: Antiproliferative activity against human CRL2813 cells after 3 days by SRB assay in presence of HRI-targeting siRNA. The conditions noted are these: CRL2813, 72 h. The class given is functional, cell-based. The gist of the method: as §5
The nature of data set [18]: Antiproliferative activity against human CRL2813 cells after 3 days by SRB assay in presence of non-targeting siRNA. The conditions noted are these: CRL2813, 72 h. Type of data set: functional, cell-based. The gist of the method:
as §5

For data set [19], the target named is Eukaryotic translation initiation factor 2-alpha kinase 1 (Homo sapiens) (UniProt Q9BQI3). As to the kind of experiment: Activation of HRI in human CRL-2813-pBISA-DL(ATF-4) reporter cells assessed as eIF2alpha phosphorylation after 8 to 32 hrs by dual-luciferase reporter gene assay. The gist of the method: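 Reporter CRL-2813-pBISA-DL(ATF-4) cells incubated with compounds for 8, 16 or 32 h. Firefly/renilla luciferase ratio measured by dual luciferase assay and normalized to vehicle-treated cells.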
Chain of Eukaryotic translation initiation factor 2-alpha kinase 1 (Homo sapiens) (Q9BQI3 whole entry): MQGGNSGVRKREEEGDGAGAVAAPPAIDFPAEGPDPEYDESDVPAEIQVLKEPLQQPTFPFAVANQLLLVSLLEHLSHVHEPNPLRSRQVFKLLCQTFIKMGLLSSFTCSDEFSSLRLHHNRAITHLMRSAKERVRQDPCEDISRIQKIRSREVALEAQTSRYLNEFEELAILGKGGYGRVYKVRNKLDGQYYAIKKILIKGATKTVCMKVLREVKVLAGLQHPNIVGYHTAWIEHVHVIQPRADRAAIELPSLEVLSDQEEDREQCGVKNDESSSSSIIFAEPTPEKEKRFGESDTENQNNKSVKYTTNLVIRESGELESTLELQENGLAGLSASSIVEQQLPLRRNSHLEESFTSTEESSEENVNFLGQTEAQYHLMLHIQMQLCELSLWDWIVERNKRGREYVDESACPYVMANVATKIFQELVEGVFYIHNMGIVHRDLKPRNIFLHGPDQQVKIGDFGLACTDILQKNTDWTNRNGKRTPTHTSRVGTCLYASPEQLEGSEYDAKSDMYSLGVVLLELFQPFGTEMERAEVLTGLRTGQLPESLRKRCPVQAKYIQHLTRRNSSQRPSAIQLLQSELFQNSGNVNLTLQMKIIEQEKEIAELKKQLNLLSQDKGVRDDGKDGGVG

As for `O=C(Nc1ccc(OC(F)(F)F)cc1)N[C@H]1CC[C@H](Oc2ccc(F)cc2)CC1`, in data set [1], the Activity was 0.7 µM. Besides, the selectivity ratio in data set [2] came to 5. Moreover, the IC50 in the data set with NIH3T3 stood at 13.6 µM; with MCF7 [3], 30 µM; in the data set on MCF7 [4], 9.2 µM; in data set [5], 7.4 µM; in data set [6], 3.3 µM; in data set [13] it was 2.7 µM. Also, the result in [7] was inactive. In addition, the outcome in [8], in data set [9], in data set [10], in data set [11] and in data set [12] was Active. Moreover, in data set [14], the Ratio is 15.3. In addition, the “Ratio IC50” value in [15] came to 1.7.
As for `O=C(Nc1cccc(C(F)(F)F)c1)N[C@H]1CC[C@H](Oc2cccc(F)c2)CC1`, the “Ratio IC50” value in data set [16] is 7. The values for the IC50 in data set [17], in data set [18] and in [13] were 29.9 µM, 4.3 µM and 2.4 µM, respectively. In [1], the Activity stood at 2.6 µM. In addition, the outcome in data set [19] was Active. For the same molecule, the Ratio in [14] amounted to 7.23.
On to `O=C(Nc1ccc([N+](=O)[O-])cc1)N[C@H]1CC[C@H](Oc2ccc(F)cc2)CC1`, for which, in data set [1], the Activity came to 6.7 µM. The IC50 in the data set with MCF7 [3] is over 30 µM; in the data set with MCF7 [4], 9.8 µM; in data set [5], 12.2 µM; in data set [6], 5.2 µM; in data set [13] it was 2.3 µM. Further, the outcome in data set [7] was inactive. Moreover, the result in data set [8], in data set [9], in data set [10], in data set [11] and in data set [12] was Active. Further, in data set [14], the Ratio is 9. Further, in [15], the “Ratio IC50” value worked out at 1.7.
For `O=C(Nc1cccc(C(F)(F)F)c1)N[C@H]1CC[C@@H](Oc2ccc(F)cc2)CC1`, the IC50 was 10.4 µM in [17]; 6 µM in [18]; over 30 µM in the data set on MCF7 [3]; 11.3 µM in the data set with MCF7 [4]; 10.4 µM in [5]; 6 µM in [6]. Besides, the IC50 in [13] is 2.6 µM. Also, the Activity in data set [1] stood at 4.5 µM. For the same molecule, the result in data set [7] was inactive. Besides, the outcome in data set [8], in [9], in data set [10], in data set [11] and in data set [12] was Active. The Ratio in data set [14] is 11.8. Besides, the “Ratio IC50” value in data set [15] was found to be 1.7.
As for `O=C(Nc1cccc(C(F)(F)F)c1)N[C@H]1CC[C@H](Oc2ccccc2F)CC1`, the “Ratio IC50” value in [16] is 7. Further, the IC50 in data set [17] was found to be 21.9 µM; in data set [18], 2.8 µM; in data set [13], 2.45 µM. Besides, in data set [1], the Activity amounted to 3.2 µM. Moreover, the result in [19] was Active. In addition, the Ratio in data set [14] turned out to be 7.98.
With `O=C(Nc1ccc(C(F)(F)F)cc1)N[C@H]1CC[C@H](Oc2ccc(F)cc2)CC1`, the Activity in data set [1] amounted to 1.6 µM. The IC50 was found to be 29.5 µM in the data set with MCF7 [3]; 8.4 µM with MCF7 [4]; 6.5 µM in data set [5]; 3.1 µM in data set [6]; 2.8 µM in data set [13]. Further, the result in [7] was inactive. For the same molecule, the result in data set [8], in [9], in data set [10], in data set [11] and in data set [12] was Active. Further, the Ratio in data set [14] was 14. The “Ratio IC50” value in data set [15] came out at 1.7.
As to `O=C(Nc1cccc(C(F)(F)F)c1)N[C@H]1CC[C@H](Oc2ccc(OC(F)(F)F)cc2)CC1`, the half-inhibitory concentration (IC50) in data set [17] amounted to 4.9 µM; in [18], 0.85 µM; in the data set with NIH3T3, 3.4 µM; in data set [13] it was 0.69 µM. In addition, the Activity in data set [1] stood at 1.5 µM. Moreover, the selectivity ratio in data set [2] was determined as 4.9. The Ratio in data set [14] was 14.4.
On to `O=C(Nc1cccc(C(F)(F)F)c1)N[C@H]1CC[C@H](Oc2cccc(C(F)(F)F)c2)CC1`, for which the IC50 in data set [17] was found to be 4.9 µM; in data set [18], 1.05 µM; in the data set with NIH3T3 it was 3.3 µM; in [13], 1.3 µM. Also, the Activity in [1] turned out to be 1.1 µM. Moreover, the selectivity ratio in data set [2] was found to be 2.5. Also, in data set [14], the Ratio was 26.
